# Measurements as given in ChEMBL document CHEMBL1150052, “A colorimetric microassay for the detection of agents that interact with DNA” (J Nat Prod, 1992).
# Key:
# Nucleic Acid = experiment: Displacement of methyl green from DNA after 24 hrs by microtiter assay; format: nucleic-acid assay
# How it was run: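 Complex: DNA–methyl green reagent (20 mg/100 ml) in 0.05 M Tris-HCl pH 7.5 with 7.5 mM MgSO4, stirred 24 h at 37°. Samples dried from EtOH in wells, then complex added. A630 read at once and after 24 h dark at ambient temperature. Final corrected for initial, normalized to untreated complex. IC50 for 50% decrease by linear regression on semi-log plot; n = 3 to 5.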
# Calf thymus DNA = experiment: Displacement of ethidium bromide from calf thymus type 1 DNA after 4 hrs by microtiter assay
Compound,IC50 (Nucleic Acid) [mg/L],IC50 (Calf thymus DNA) [mg/L]
CCOc1ccc(-c2nc3cc(-c4nc5cc(N6CCN(C)CC6)ccc5[nH]4)ccc3[nH]2)cc1,37,33
COc1cccc2c1C(=O)c1c(O)c3c(c(O)c1C2=O)C[C@@](O)(C(C)=O)C[C@@H]3O[C@H]1C[C@H](N)[C@H](O)[C@H](C)O1 [DAUNORUBICIN],30,2
COc1c(O)c2c(c3cc(C(=O)N4CCc5c4c(O)c(OC)c4[nH]c(C(=O)N6C[C@H]7C[C@@]78C6=CC(=O)c6[nH]cc(C)c68)cc54)[nH]c13)CCN2C(N)=O [(+)-CC-1065],62,26
N=C(N)c1ccc(/N=N/Nc2ccc(C(=N)N)cc2)cc1 [DIMINAZENE],67,59
COC(=O)C(O)(c1cc2c(c3oc([C@]4(C)C[C@@H]4C)cc(=O)c13)C(=O)c1c(ccc([C@H]3C[C@](C)(N(C)C)[C@H](O[C@@H]4C[C@H](OC)[C@H](O)[C@@H](C)O4)[C@H](C)O3)c1O)C2=O)[C@H]1O[C@H](C)[C@@H](O)[C@@H](OC)[C@@H]1O (some centres not stated) [ALTROMYCIN B],67,44
C/C=C\C1OC1(C)c1cc(=O)c2c(C)cc3c(c2o1)C(=O)c1c(O)c([C@H]2C[C@@](C)(N(C)C)[C@H](O)[C@H](C)O2)cc([C@@H]2C[C@H](N(C)C)[C@@H](O)[C@@H](C)O2)c1C3=O (some centres not stated) [RUBIFLAVIN],17,13
C/C=C\C1OC1(C)c1cc(=O)c2c(C)cc3c(c2o1)C(=O)c1c(O)c([C@H]2C[C@](C)(N(C)C)[C@@H](OC(C)=O)[C@@H](C)O2)cc([C@@H]2C[C@H](N(C)C)[C@@H](O)[C@@H](C)O2)c1C3=O (some centres not stated) [PLURAMYCIN],51,3.6
Cn1cc(NC(=O)c2cc(NC(=O)c3cc(NC=O)cn3C)cn2C)cc1C(=O)NCCC(=N)N [STALLIMYCIN],18,4.3
COc1cc2c(oc(=O)c3cc(C)cc(OC)c32)c2c([C@@H]3O[C@H](C)[C@H](O)[C@@](C)(O)[C@H]3O)ccc(O)c12 [CHRYSOMYCIN B],20,
